# Source: ChEMBL document CHEMBL1156144, “Biaryl ethers as novel non-nucleoside reverse transcriptase inhibitors with improved potency against key mutant viruses” (J Med Chem, 2009)
# What was measured:
# [1] = Inhibition of RNA-dependent DNA polymerase activity of wild type HIV reverse transcriptase assessed as BrdU incorporation by standard ECL assay; design: species or system Human immunodeficiency virus
# Outline: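 Purified recombinant wild-type RT polymerase activity was measured using a 500-nt heteropolymeric RNA template and a biotinylated DNA primer. BrdU incorporation was detected with a ruthenylated anti-BrdU antibody by electrochemiluminescence. Ki is the geometric mean of at least two determinations, each within 25% of the mean.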
# [2] = target: Human immunodeficiency virus type 1 reverse transcriptase (Human immunodeficiency virus 1, UniProt Q72547, K103N); assay: Inhibition of RNA-dependent DNA polymerase activity of recombinant HIV reverse transcriptase K103N mutant assessed as BrdU incorporation by standard ECL assay
# [3] = system: Human immunodeficiency virus; assay: Antiviral activity against wild type HIV H9-3B infected in human MT2 cells assessed as inhibition of viral replication measuring p24 level after 3 days in presence of 10% fetal bovine serum; assay type: functional; conditions: Human immunodeficiency virus 1, MT2, Serum; read-out: CIC95
# Outline: (§1)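 Multiple-cycle spread assay in MT2 cells with wild-type H9IIIB virus. Cells were infected overnight at moi ≈ 0.01 without compound, washed, then cultured 3 days across varying compound concentrations in RPMI 1640 with 10% FBS or 50% NHS. p24 was measured in supernatants. CIC95 is the lowest concentration inhibiting replication ≥95%, as the geometric mean of ≥2 determinations.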
# [4] = system: Human immunodeficiency virus; assay: Antiviral activity against wild type HIV H9-3B infected in human MT2 cells assessed as inhibition of viral replication measuring p24 level after 3 days in presence of 50% normal human serum; assay type: functional; conditions: Human immunodeficiency virus 1, H9-3B, 72 h, read-out: CIC95; outline: as §1
# [5] = system: Human immunodeficiency virus; assay: Antiviral activity against HIV with reverse transcriptase K103N mutant infected in human MT2 cells assessed as inhibition of viral replication measuring p24 level after 3 days in presence of 10% fetal bovine serum; assay type: functional; conditions: Human immunodeficiency virus 1, MT2, Serum, 72 h; read-out: CIC95
# Outline: (§2)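 Multiple-cycle replication (Spread) assay in MT2 cells with H9IIIB-background mutant virus. Cells were infected overnight at moi ≈ 0.01 without compound, washed, then cultured 3 days across a range of compound concentrations in medium with 10% FBS. p24 was measured in supernatants. CIC95 is the lowest concentration inhibiting replication by ≥95%, reported as the geometric mean of ≥2 determinations.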
# [6] = system: Human immunodeficiency virus; assay: Antiviral activity against HIV with reverse transcriptase Y181C mutant infected in human MT2 cells assessed as inhibition of viral replication measuring p24 level after 3 days in presence of 10% fetal bovine serum; assay type: functional; conditions: Human immunodeficiency virus 1, MT2, Serum, 72 h; read-out: CIC95; outline: as §2
# [7] = system: Human immunodeficiency virus; assay: Antiviral activity against HIV with reverse transcriptase K103N/Y181C double mutant infected in human MT2 cells assessed as inhibition of viral replication measuring p24 level after 3 days in presence of 10% fetal bovine serum; assay type: functional; conditions: Human immunodeficiency virus 1, MT2, Serum, 72 h; read-out: CIC95; outline: as §2
# [8] = Clearance in Sprague-Dawley rat at 2 mg/kg, iv; assay type: ADME, organism-based; design: dose 2 mg/kg, route intravenous; conditions: in vivo
# [9] = Volume of distribution in Sprague-Dawley rat at 2 mg/kg, iv; assay type: ADME, organism-based; design: dose 2 mg/kg, route intravenous; conditions: in vivo
# Rattus norvegicus [10] = assay: AUC in Sprague-Dawley rat at 2 mg/kg, iv; assay type: ADME, organism-based, Plasma; design: dose 2 mg/kg, route intravenous; conditions: in vivo
# Rattus norvegicus [11] = assay: AUC in Sprague-Dawley rat at 10 mg/kg, po; assay type: ADME, organism-based, Plasma; design: dose 10 mg/kg, route oral; conditions: in vivo
# [12] = Half life in Sprague-Dawley rat at 2 mg/kg, iv; assay type: ADME, organism-based; design: dose 2 mg/kg, route intravenous; conditions: in vivo
# [13] = Oral bioavailability in Sprague-Dawley rat at 10 mg/kg; assay type: ADME, organism-based; conditions: in vivo
# [14] = Clearance in Beagle dog at 0.5 mg/kg, iv; assay type: ADME, organism-based, Canis lupus familiaris; design: dose 0.5 mg/kg, route intravenous; conditions: in vivo
# [15] = Volume of distribution in Beagle dog at 0.5 mg/kg, iv; assay type: ADME, organism-based, Canis lupus familiaris; design: dose 0.5 mg/kg, route intravenous; conditions: in vivo
# Canis familiaris [16] = assay: AUC in Beagle dog at 1 mg/kg, po; assay type: ADME, organism-based, Canis lupus familiaris, Plasma; design: dose 1 mg/kg, route oral; conditions: in vivo
# [17] = Half life in Beagle dog at 0.5 mg/kg, iv; assay type: ADME, organism-based, Canis lupus familiaris; design: dose 0.5 mg/kg, route intravenous; conditions: in vivo
# [18] = Oral bioavailability in Beagle dog at 1 mg/kg; assay type: ADME, organism-based, Canis lupus familiaris; conditions: in vivo
# [19] = Clearance in rhesus monkey at 1 mg/kg, iv; assay type: ADME, organism-based, Macaca mulatta; design: dose 1 mg/kg, route intravenous; conditions: in vivo
# [20] = Volume of distribution in rhesus monkey at 1 mg/kg, iv; assay type: ADME, organism-based, Macaca mulatta; design: dose 1 mg/kg, route intravenous; conditions: in vivo
# Rhesus monkey = assay: AUC in rhesus monkey at 5 mg/kg, po; assay type: ADME, organism-based, Macaca mulatta, Plasma; design: dose 5 mg/kg, route oral; conditions: in vivo
# [21] = Half life in rhesus monkey at 1 mg/kg, iv; assay type: ADME, organism-based, Macaca mulatta; design: dose 1 mg/kg, route intravenous; conditions: in vivo
# [22] = system: Human immunodeficiency virus; assay: Antiviral activity against HIV with reverse transcriptase MDRC4 mutant assessed as inhibition of viral replication; assay type: functional, organism-based; conditions: Human immunodeficiency virus 1
# [23] = system: Human immunodeficiency virus; assay: Antiviral activity against HIV with reverse transcriptase CNDO mutant assessed as inhibition of viral replication; assay type: functional, organism-based; conditions: Human immunodeficiency virus 1
# [24] = system: Human immunodeficiency virus; assay: Antiviral activity against HIV with reverse transcriptase L100I mutant assessed as inhibition of viral replication; assay type: functional, organism-based; conditions: Human immunodeficiency virus 1
# [25] = system: Human immunodeficiency virus; assay: Antiviral activity against HIV with reverse transcriptase K103N mutant assessed as inhibition of viral replication; assay type: functional, organism-based; conditions: Human immunodeficiency virus 1
# [26] = system: Human immunodeficiency virus; assay: Antiviral activity against HIV with reverse transcriptase Y181C mutant assessed as inhibition of viral replication; assay type: functional, organism-based; conditions: Human immunodeficiency virus 1
# [27] = system: Human immunodeficiency virus; assay: Antiviral activity against HIV with reverse transcriptase Y188L mutant assessed as inhibition of viral replication; assay type: functional, organism-based; conditions: Human immunodeficiency virus 1
# [28] = system: Human immunodeficiency virus; assay: Antiviral activity against HIV with reverse transcriptase G190A mutant assessed as inhibition of viral replication; assay type: functional, organism-based; conditions: Human immunodeficiency virus 1
# [29] = system: Human immunodeficiency virus; assay: Antiviral activity against HIV with reverse transcriptase G190S mutant assessed as inhibition of viral replication; assay type: functional, organism-based; conditions: Human immunodeficiency virus 1
# [30] = system: Human immunodeficiency virus; assay: Antiviral activity against HIV with reverse transcriptase L100I/K103N double mutant assessed as inhibition of viral replication; assay type: functional, organism-based; conditions: Human immunodeficiency virus 1
# [31] = system: Human immunodeficiency virus; assay: Antiviral activity against HIV with reverse transcriptase K103N/Y181C double mutant assessed as inhibition of viral replication; assay type: functional, organism-based; conditions: Human immunodeficiency virus 1
# [32] = system: Human immunodeficiency virus; assay: Antiviral activity against HIV with reverse transcriptase K103N/G190A double mutant assessed as inhibition of viral replication; assay type: functional, organism-based; conditions: Human immunodeficiency virus 1
# [33] = system: Human immunodeficiency virus; assay: Antiviral activity against HIV with reverse transcriptase Y181C/G190A double mutant assessed as inhibition of viral replication; assay type: functional, organism-based; conditions: Human immunodeficiency virus 1
# [34] = system: Human immunodeficiency virus; assay: Antiviral activity against HIV with reverse transcriptase K103N/P225H double mutant assessed as inhibition of viral replication; assay type: functional, organism-based; conditions: Human immunodeficiency virus 1
# [35] = system: Human immunodeficiency virus; assay: Antiviral activity against HIV with reverse transcriptase K101E/G190A double mutant assessed as inhibition of viral replication; assay type: functional, organism-based; conditions: Human immunodeficiency virus 1
# [36] = system: Human immunodeficiency virus; assay: Antiviral activity against HIV with reverse transcriptase K101E/Y181C/G190A mutant assessed as inhibition of viral replication; assay type: functional, organism-based; conditions: Human immunodeficiency virus 1
# [37] = system: Human immunodeficiency virus; assay: Antiviral activity against HIV with reverse transcriptase K103N/Y181C/G190A mutant assessed as inhibition of viral replication; assay type: functional, organism-based; conditions: Human immunodeficiency virus 1
# [38] = system: Human immunodeficiency virus; assay: Antiviral activity against HIV with reverse transcriptase V106A/G190A/F227L mutant assessed as inhibition of viral replication; assay type: functional, organism-based; conditions: Human immunodeficiency virus 1
# Cytochrome P450 3A4 = Cytochrome P450 3A4 (Homo sapiens, UniProt P08684); assay: Inhibition of CYP3A4; assay type: ADME
# Chain of Cytochrome P450 3A4 (P08684 whole entry): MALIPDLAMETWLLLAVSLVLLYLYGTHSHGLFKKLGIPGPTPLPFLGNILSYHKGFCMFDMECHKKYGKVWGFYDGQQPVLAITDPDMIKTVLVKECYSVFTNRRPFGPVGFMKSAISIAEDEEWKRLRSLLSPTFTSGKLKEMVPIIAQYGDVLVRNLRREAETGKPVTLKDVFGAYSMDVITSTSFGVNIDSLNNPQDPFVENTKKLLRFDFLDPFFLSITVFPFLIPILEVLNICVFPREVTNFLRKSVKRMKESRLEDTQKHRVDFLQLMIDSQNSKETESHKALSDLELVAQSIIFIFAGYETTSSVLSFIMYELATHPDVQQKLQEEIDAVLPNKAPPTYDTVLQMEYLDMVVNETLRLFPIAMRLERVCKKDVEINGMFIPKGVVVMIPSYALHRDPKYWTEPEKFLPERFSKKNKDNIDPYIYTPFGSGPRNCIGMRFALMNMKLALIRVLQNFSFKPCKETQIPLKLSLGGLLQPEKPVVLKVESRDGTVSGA
# Cytochrome P450 2D6 = Cytochrome P450 2D6 (Homo sapiens, UniProt P10635); assay: Inhibition of CYP2D6; assay type: ADME
# Chain of Cytochrome P450 2D6 (P10635 whole entry): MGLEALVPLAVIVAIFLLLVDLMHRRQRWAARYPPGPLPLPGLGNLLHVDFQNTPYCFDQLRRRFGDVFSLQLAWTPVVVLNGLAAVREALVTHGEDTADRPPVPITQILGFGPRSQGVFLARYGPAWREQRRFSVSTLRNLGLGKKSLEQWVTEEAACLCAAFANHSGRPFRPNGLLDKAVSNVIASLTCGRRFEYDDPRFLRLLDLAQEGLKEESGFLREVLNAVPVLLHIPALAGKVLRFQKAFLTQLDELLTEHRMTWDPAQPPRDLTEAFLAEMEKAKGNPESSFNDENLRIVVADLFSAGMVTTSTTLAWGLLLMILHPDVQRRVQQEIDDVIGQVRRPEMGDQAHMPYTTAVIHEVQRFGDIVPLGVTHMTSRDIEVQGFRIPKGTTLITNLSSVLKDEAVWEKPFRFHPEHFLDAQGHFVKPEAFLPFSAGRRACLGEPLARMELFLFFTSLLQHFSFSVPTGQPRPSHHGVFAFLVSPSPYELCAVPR
# Canis familiaris [39] = assay: Cardiotoxicity in conscious cardiovascular dog assessed as mean arterial pressure at 10 mg/kg, iv; assay type: toxicity, organism-based, Canis lupus familiaris, Heart; design: dose 10 mg/kg, route intravenous; conditions: in vivo
# Canis familiaris [40] = assay: Cardiotoxicity in conscious cardiovascular dog assessed as heart rate at 10 mg/kg, iv; assay type: toxicity, organism-based, Canis lupus familiaris; design: dose 10 mg/kg, route intravenous; conditions: in vivo
# Canis familiaris [41] = assay: Cardiotoxicity in conscious cardiovascular dog assessed as electrocardiogram at 10 mg/kg, iv; assay type: toxicity, organism-based, Canis lupus familiaris, Heart; design: dose 10 mg/kg, route intravenous; conditions: in vivo
# [42] = Plasma concentration in rat at 100 mg/kg, po after 24 hrs; assay type: ADME, organism-based; design: dose 100 mg/kg, route oral
# [43] = Oral bioavailability in rhesus monkey at 5 mg/kg; conditions: in vivo
smiles,measurement,setting,value
N#Cc1cc(Cl)cc(Oc2cc(OCc3n[nH]c4nc(N)ccc34)cc(F)c2Cl)c1,Ki,[1],0.1 nM
same,Ki,[2],0.4 nM
same,IC95,[3],8 nM
same,IC95,[4],69 nM
same,IC95,[5],18 nM
same,IC95,[6],14 nM
same,IC95,[7],62 nM
same,clearance,[8],10 mL/min/kg
same,Vd,[9],3.5 L/kg
same,AUC,Rattus norvegicus [10],7.4 µM
same,AUC,Rattus norvegicus [11],18 µM
same,half-life,[12],4.6 h
same,bioavailability,[13],49%
same,clearance,[14],4 mL/min/kg
same,Vd,[15],2.3 L/kg
same,AUC,Canis familiaris [16],6 µM
same,half-life,[17],7 h
same,bioavailability,[18],63%
same,clearance,[19],15 mL/min/kg
same,Vd,[20],3.6 L/kg
same,AUC,Rhesus monkey,1.7 µM
same,half-life,[21],4.2 h
same,IC50,[22],6.4 nM
same,IC50,[23],1.1 nM
same,IC50,[24],0.6 nM
same,IC50,[25],3.3 nM
same,IC50,[26],2.2 nM
same,IC50,[27],326 nM
same,IC50,[28],2 nM
same,IC50,[29],37.3 nM
same,IC50,[30],112 nM
same,IC50,[31],184 nM
same,IC50,[32],9.6 nM
same,IC50,[33],4.3 nM
same,IC50,[34],3.3 nM
same,IC50,[35],3.4 nM
same,IC50,[36],19.2 nM
same,IC50,[37],84.3 nM
same,IC50,[38],> 1000 nM
same,IC50,Cytochrome P450 3A4,4400 nM
same,IC50,Cytochrome P450 2D6,47400 nM
same,Activity,Canis familiaris [39],Non-toxic
same,Activity,Canis familiaris [40],Non-toxic
same,Activity,Canis familiaris [41],Non-toxic
same,AUC at 24 h,[42],180 µM·h
same,bioavailability,[43],13%
